Reference: ChEMBL document CHEMBL3997803, “Accepting the Invitation to Open Innovation in Malaria Drug Discovery: Synthesis, Biological Evaluation, and Investigation on the Structure-Activity Relationships of Benzo[b]thiophene-2-carboxamides as Antimalarial Agents” (J Med Chem, 2017)
Calls of active or inactive are those of the source. No cut-off for these calls is given here.

Key:
Plasmodium falciparum [1] = assay: Anti-parasitic activity against CQ-sensitive Plasmodium falciparum D10 assessed as growth inhibition by measuring increase in LDH release after 72 hrs by spectrophotometric method; format: functional; details: D10, 72 h
Procedure, shortened: (§1)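 Asynchronous cultures (parasitemia 1–1.5%, 1% final hematocrit, human A+ RBCs) in RPMI 1640 with 1% AlbuMax, 0.01% hypoxanthine, 20 mM HEPES, 2 mM glutamine. Serial dilutions from DMSO stocks (final DMSO <1%). IC50 as mean ± SD of ≥3 experiments in duplicate.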

Plasmodium falciparum [2] = assay: Anti-parasitic activity against CQ-resistant Plasmodium falciparum W2 assessed as growth inhibition by measuring increase in LDH release after 72 hrs by spectrophotometric method; format: functional; details: W2, 72 h; procedure, shortened: as §1
HMEC-1 = assay: Antiproliferative activity against SV40 large T-antigen 38 immortalized HMEC1 cells after 72 hrs by MTT assay; format: cell-based; details: Homo sapiens, HMEC-1, 72 h
Procedure, shortened: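 HMEC-1 cells (SV40 large T-antigen immortalized) grown in MCDB 131 with 10% fetal calf serum, 10 ng/mL EGF, 1 μg/mL hydrocortisone, 2 mM glutamine, penicillin/streptomycin, 20 mM Hepes. Treated with serial dilutions for 72 h; proliferation read by MTT. IC50 = dose inhibiting growth 50%; mean and SD of at least three experiments in duplicate.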

[3] = Half-life in human liver microsomes at 1 uM in presence of NADPH by HPLC-MS/MS method; format: ADME, microsome
[4] = Stability of the compound in RPMI 1640 medium at 1 uM up to 24 hrs by HPLC-MS/MS method; format: physicochemical
Escherichia coli [5] = assay: Inhibition of Escherichia coli ClpB ATP hydrolysis activity at 2 uM after 15 mins by spectrophotometric method
Procedure, shortened: (§2)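 E. coli ClpB (concentration as monomer) assayed at 37 °C in 100 mM Tris/HCl pH 8, 1 mM DTT, 1 mM EDTA, 10 mM MgCl2. Reaction started by adding ClpB to buffer holding compound (DMSO stock diluted in buffer) and 4 mM ATP. Inorganic phosphate released from ATP quantified; matching DMSO amounts as controls.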

[6] = Selectivity index, ratio of IC50 for SV40 large T-antigen 38 immortalized HMEC1 cells to IC50 for CQ-sensitive Plasmodium falciparum D10; format: toxicity; details: human, read-out: Ratio IC50
[7] = Selectivity index, ratio of IC50 for SV40 large T-antigen 38 immortalized HMEC1 cells to IC50 for CQ-resistant Plasmodium falciparum W2; format: toxicity; details: human, read-out: Ratio IC50
[8] = Inhibition of recombinant histidine-tagged Plasmodium falciparum choline kinase expressed in Escherichia coli using choline as substrate after 30 mins by HTRF method
Plasmodium falciparum [9] = assay: Antiparasitic activity against Plasmodium falciparum 3D7 infected in erythrocytes after 72 hrs by SYBR Green 1 dye-based assay; format: functional, cell-based; details: 3D7, 72 h
Escherichia coli [10] = assay: Inhibition of Escherichia coli ClpB ATP hydrolysis activity at 1.7 uM after 15 mins by spectrophotometric method; procedure, shortened: as §2
Escherichia coli [11] = assay: Inhibition of Escherichia coli ClpB ATP hydrolysis activity at 1.5 uM after 15 mins by spectrophotometric method; procedure, shortened: as §2
Escherichia coli [12] = assay: Inhibition of Escherichia coli ClpB ATP hydrolysis activity at 1.5 uM preincubated for 21 mins followed by ATP addition by spectrophotometric method
Procedure, shortened: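 E. coli ClpB ATPase in 100 mM Tris/HCl pH 8, 1 mM DTT, 1 mM EDTA, 10 mM MgCl2, 37 °C. ClpB and compound (DMSO stock diluted in buffer) combined first; reaction started by adding ATP. ATP hydrolysis followed as inorganic phosphate generated; equivalent DMSO amounts served as controls.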

In the case of O=C(c1sc2ccccc2c1Cl)N1CCCCC1, the IC50 (Plasmodium falciparum [1]) is reported as > 15 µM and the IC50 (Plasmodium falciparum [2]) is reported as > 15 µM.
C[C@@H]1CN(C(=O)c2sc3ccccc3c2Cl)C[C@H](C)O1 gave an IC50 (Plasmodium falciparum [1]) of 0.037 µM, an IC50 (Plasmodium falciparum [2]) of 0.184 µM and an IC50 (HMEC-1) of 195 µM. For the same compound, the half-life at 1 µM [3] was 40 min, the Stability [4] was “Stable” and the inhibition (Escherichia coli [5]) was “inactive”. The selectivity ratio [6] was 250 to 5000, the selectivity ratio [7] was 250 to 5000 and the IC50 [8] was 6.3 µM. The EC50 (Plasmodium falciparum [9]) was 0.3 µM.
For CCN(CC)C(=O)c1sc2ccccc2c1Cl, the IC50 (Plasmodium falciparum [1]) was > 15 µM and the IC50 (Plasmodium falciparum [2]) was > 15 µM.
In the case of C[C@@H]1CN(C(=O)c2sc3ccccc3c2O)C[C@H](C)O1, the IC50 (Plasmodium falciparum [1]) is reported as > 15 µM and the IC50 (Plasmodium falciparum [2]) is reported as > 15 µM.
In the case of O=C(Nc1ccccn1)c1sc2ccccc2c1Cl, the IC50 (Plasmodium falciparum [1]) is reported as > 15 µM and the IC50 (Plasmodium falciparum [2]) is reported as > 15 µM.
In the case of CC1CN(C(=O)c2cc3ccccc3o2)CC(C)N1 (stereo unspecified), the IC50 (Plasmodium falciparum [1]) is reported as > 15 µM and the IC50 (Plasmodium falciparum [2]) is reported as > 15 µM.
For C[C@@H]1CN(C(=O)c2cc3ccccc3s2)C[C@H](C)N1, the IC50 (Plasmodium falciparum [1]) was > 15 µM and the IC50 (Plasmodium falciparum [2]) was > 15 µM.
COc1c(C(=O)N2C[C@@H](C)O[C@@H](C)C2)sc2ccccc12 showed an IC50 (Plasmodium falciparum [1]) of 0.429 µM and an IC50 (Plasmodium falciparum [2]) of 1.73 µM.
Work on CC1CN(C(=O)c2sc3ccccc3c2Cl)CC(C)O1 (stereo unspecified) yielded an IC50 (Plasmodium falciparum [2]) of 0.26 µM.
In the case of C[C@@H]1CN(C(=O)c2sc3ccccc3c2N)C[C@H](C)O1, the IC50 (Plasmodium falciparum [1]) is reported as 8.76 µM and the IC50 (Plasmodium falciparum [2]) is reported as > 15 µM.
In the case of Cc1ccc2c(Cl)c(C(=O)N3C[C@@H](C)O[C@@H](C)C3)sc2c1, the IC50 (Plasmodium falciparum [1]) is reported as 0.086 µM, the IC50 (Plasmodium falciparum [2]) is reported as 0.596 µM and the IC50 (HMEC-1) is reported as 201 µM. It also gave a selectivity ratio [6] of 250 to 5000 and a selectivity ratio [7] of 250 to 5000.
In the case of O=C(c1sc2ccccc2c1Cl)N1CCOCC1, the IC50 (Plasmodium falciparum [1]) is reported as > 15 µM and the IC50 (Plasmodium falciparum [2]) is reported as > 15 µM.
CCc1c(C(=O)N2C[C@@H](C)O[C@@H](C)C2)sc2ccccc12 showed an IC50 (Plasmodium falciparum [1]) of 0.682 µM and an IC50 (Plasmodium falciparum [2]) of 2.31 µM.
Compound CC1CC(C)CN(C(=O)c2sc3ccccc3c2Cl)C1 (stereo unspecified) has an IC50 (Plasmodium falciparum [1]) of 0.1 µM, an IC50 (Plasmodium falciparum [2]) of 0.461 µM and an IC50 (HMEC-1) of 149 µM. The selectivity ratio [6] was 250 to 5000 and the selectivity ratio [7] was 250 to 5000.
COc1ccc(COc2c(C(=O)N3C[C@@H](C)O[C@@H](C)C3)sc3ccccc23)cc1 showed an IC50 (Plasmodium falciparum [1]) of 0.146 µM, an IC50 (Plasmodium falciparum [2]) of 0.877 µM and an IC50 (HMEC-1) of 83 µM. It also gave a selectivity ratio [6] of 250 to 5000 and a selectivity ratio [7] of 250 to 5000.
With C[C@@H]1CN(C(=O)c2cc3ccccc3[nH]2)C[C@H](C)O1 the IC50 (Plasmodium falciparum [1]) was > 15 µM and the IC50 (Plasmodium falciparum [2]) was > 15 µM.
C[C@@H]1CN(C(=O)c2sc3ccccc3c2OCc2ccc(F)c(F)c2)C[C@H](C)O1 gave an IC50 (Plasmodium falciparum [1]) of 0.141 µM, an IC50 (Plasmodium falciparum [2]) of 0.747 µM and an IC50 (HMEC-1) of 97 µM. The selectivity ratio [6] was 250 to 5000 and the selectivity ratio [7] was 250 to 5000.
With O=C(c1cc2ccccc2s1)N1CCOCC1 the IC50 (Plasmodium falciparum [1]) was > 15 µM and the IC50 (Plasmodium falciparum [2]) was > 15 µM.
C[C@@H]1CN(C(=O)c2cc3ccccc3s2)C[C@H](C)O1 showed an IC50 (Plasmodium falciparum [1]) of 1.82 µM and an IC50 (Plasmodium falciparum [2]) of 8.54 µM.
With O=C(NC12CC3CC(CC(C3)C1)C2)c1sc2ccccc2c1Cl the IC50 (Plasmodium falciparum [1]) was > 15 µM and the IC50 (Plasmodium falciparum [2]) was > 15 µM.
In the case of CCN(CC)CCCC(C)Nc1ccnc2cc(Cl)ccc12 (stereo unspecified) [CHLOROQUINE], the IC50 (HMEC-1) is reported as > 100 µM.
Compound C[C@@H]1CN(C(=O)c2sc3c(Cl)c(Cl)ccc3c2Cl)C[C@H](C)O1 has an IC50 (Plasmodium falciparum [1]) of 2.22 µM and an IC50 (Plasmodium falciparum [2]) of 7.44 µM.
For C[C@@H]1CN(C(=O)c2sc3ccccc3c2OCc2ccc(Cl)cc2)C[C@H](C)O1, the IC50 (Plasmodium falciparum [1]) was 0.186 µM, the IC50 (Plasmodium falciparum [2]) was 0.728 µM and the IC50 (HMEC-1) was 48 µM. For the same compound, the selectivity ratio [6] was 250 to 5000 and the selectivity ratio [7] was 250 to 5000.
In the case of Cc1c(C(=O)N2C[C@@H](C)O[C@@H](C)C2)sc2ccccc12, the IC50 (Plasmodium falciparum [1]) is reported as 0.226 µM, the IC50 (Plasmodium falciparum [2]) is reported as 0.753 µM and the IC50 (HMEC-1) is reported as 142 µM. The half-life at 1 µM [3] was 44 min, the inhibition (Escherichia coli [10]) was “inactive” and the selectivity ratio [6] was 250 to 5000. For the same compound, the selectivity ratio [7] was 250 to 5000.
CC1CN(C(=O)c2sc3ccccc3c2Cl)CC(C)N1 (stereo unspecified) gave an IC50 (Plasmodium falciparum [1]) of 4.91 µM and an IC50 (Plasmodium falciparum [2]) of 14.7 µM.
With CN1CCN(C(=O)c2cc3ccccc3s2)CC1 the IC50 (Plasmodium falciparum [1]) was > 15 µM and the IC50 (Plasmodium falciparum [2]) was > 15 µM.
Compound CC(=O)N1CCN(C(=O)c2cc3ccccc3s2)CC1 has an IC50 (Plasmodium falciparum [1]) of 10.9 µM and an IC50 (Plasmodium falciparum [2]) of 7.75 µM.
C[C@@H]1CN(C(=O)c2sc3ccccc3c2Cl)C[C@@H](C)O1 showed an IC50 (Plasmodium falciparum [1]) of 0.645 µM, an IC50 (Plasmodium falciparum [2]) of 2.69 µM and an IC50 (HMEC-1) of 154 µM. It also gave a selectivity ratio [6] of 250 to 5000 and a selectivity ratio [7] of 250 to 5000.
In the case of CC1CN(C(=O)c2cc3ccccc3[nH]2)CC(C)N1 (stereo unspecified), the IC50 (Plasmodium falciparum [1]) is reported as > 15 µM and the IC50 (Plasmodium falciparum [2]) is reported as > 15 µM.
In the case of C[C@@H]1CN(C(=O)c2nc3ccccc3s2)C[C@H](C)O1, the IC50 (Plasmodium falciparum [1]) is reported as 9.79 µM and the IC50 (Plasmodium falciparum [2]) is reported as > 15 µM.
C[C@@H]1CN(C(=O)c2sc3cc(Cl)ccc3c2Cl)C[C@H](C)O1 showed an IC50 (Plasmodium falciparum [1]) of 0.407 µM and an IC50 (Plasmodium falciparum [2]) of 2.09 µM.
With C[C@@H]1CN(C(=O)c2sc3ccccc3c2NCc2ccccc2)C[C@H](C)O1 the IC50 (Plasmodium falciparum [1]) was 2.62 µM and the IC50 (Plasmodium falciparum [2]) was 9.77 µM.
In the case of C[C@@H]1CN(C(=O)c2sc3cc(F)ccc3c2Cl)C[C@H](C)O1, the IC50 (Plasmodium falciparum [1]) is reported as 0.074 µM, the IC50 (Plasmodium falciparum [2]) is reported as 0.455 µM and the Stability [4] is reported as “Stable”.
Work on C[C@@H]1CN(C(=O)c2sc3ccccc3c2OCc2ccccc2)C[C@H](C)O1 yielded an IC50 (Plasmodium falciparum [1]) of 0.038 µM, an IC50 (Plasmodium falciparum [2]) of 0.142 µM and an IC50 (HMEC-1) of 73 µM. The half-life at 1 µM [3] was 2.1 min, the inhibition (Escherichia coli [11]) was “inactive” and the inhibition (Escherichia coli [12]) was “inactive”. For the same compound, the selectivity ratio [6] was 250 to 5000 and the selectivity ratio [7] was 250 to 5000.
For O=C(Nc1ccccc1)c1sc2ccccc2c1Cl, the IC50 (Plasmodium falciparum [1]) was > 15 µM and the IC50 (Plasmodium falciparum [2]) was > 15 µM.
With O=C(Nc1ccncc1)c1sc2ccccc2c1Cl the IC50 (Plasmodium falciparum [1]) was > 15 µM, the IC50 (Plasmodium falciparum [2]) was > 15 µM and the Stability [4] was “Stable”.
In the case of C[C@@H]1CN(C(=O)c2cc3ccccc3o2)C[C@H](C)O1, the IC50 (Plasmodium falciparum [1]) is reported as > 15 µM and the IC50 (Plasmodium falciparum [2]) is reported as > 15 µM.
